This passage reports MIC results from ChEMBL document CHEMBL1944507, “Structure-activity relationships for amide-, carbamate-, and urea-linked analogues of the tuberculosis drug (6S)-2-nitro-6-{[4-(trifluoromethoxy)benzyl]oxy}-6,7-dihydro-5H-imidazo[2,1-b][1,3]oxazine (PA-824)” (J Med Chem, 2012).

Converted amounts (≈) assume the structure as drawn. Some results are limits rather than exact numbers.

Assay [1] deals with Mycobacterium tuberculosis. The experiment in a line: Antimicrobial activity against Mycobacterium tuberculosis H37Rv ATCC 27294 harboring pFCA-lux AB gene measured under aerobic condition after 8 days by luminescence analysis. The class given is functional. The note with it: H37Rv ATCC 27294, 192 h. The method, boiled down:
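MABA: replicating M. tb H37Rv exposed to compound aerobically for 8 days. […] Mean of at least two independent determinations ± SD.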

Assay [2] has as its system Mycobacterium tuberculosis. The experiment in a line: Antimicrobial activity against Mycobacterium tuberculosis H37Rv ATCC 27294 harboring pFCA-lux AB gene measured under anaerobic condition after 11 days by luminescence analysis. It counts as functional. The note with it: H37Rv ATCC 27294, 264 h. The method, boiled down: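 LORA: luminescence-based low-oxygen-recovery assay on nonreplicating M. tb, 11-day anaerobic exposure. MIC is the mean of at least two independent determinations ± SD.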

In the case of `O=C(O[C@@H]1COc2nc([N+](=O)[O-])cn2C1)N1CCC(Oc2ccc(C(F)(F)F)nc2)CC1`, the figures for the MIC in assay [1] and in assay [2] were 0.14 µM (≈ 0.064 µg/mL) and 27 µM (≈ 12.3 µg/mL), respectively.
The corresponding values for `O=C(Nc1ccc(-c2ccc(F)cc2)cc1)O[C@@H]1COc2nc([N+](=O)[O-])cn2C1` are 1.3 µM (≈ 0.518 µg/mL) and 18 µM (≈ 7.17 µg/mL).
On the same counts, the results for `O=C(Nc1cccc(-c2ccc(OC(F)(F)F)cc2)c1)O[C@@H]1COc2nc([N+](=O)[O-])cn2C1` are 0.06 µM (≈ 0.0279 µg/mL) and 0.85 µM (≈ 0.395 µg/mL).
As to `O=C(COc1ccc(-c2ccc(F)nc2)cc1)N[C@@H]1COc2nc([N+](=O)[O-])cn2C1`, the MIC – broadly, the lowest concentration that inhibits growth of the organism – in assay [1] was determined as 0.69 µM (≈ 0.285 µg/mL); in assay [2], 31 µM (≈ 12.8 µg/mL).
`O=C(Nc1cccc(-c2ccc(F)nc2)c1)O[C@@H]1COc2nc([N+](=O)[O-])cn2C1`: the MIC in assay [1] is 0.24 µM (≈ 0.0958 µg/mL); in assay [2], 5.8 µM (≈ 2.32 µg/mL).
On the same counts, the results for `O=C(NCc1ccc(-c2ccc(OC(F)(F)F)cc2)cc1)N[C@@H]1COc2nc([N+](=O)[O-])cn2C1` are 1 µM (≈ 0.477 µg/mL) and 32 µM (≈ 15.3 µg/mL).
As to `CN(Cc1ccc(OC(F)(F)F)cc1)C1CCN(C(=O)O[C@@H]2COc3nc([N+](=O)[O-])cn3C2)CC1`, the MIC is 0.18 µM (≈ 0.0899 µg/mL) in assay [1] and 26 µM (≈ 13 µg/mL) in assay [2].
Consider `O=C(Nc1ccc(-c2ccc(F)cc2)cc1)N[C@@H]1COc2nc([N+](=O)[O-])cn2C1`, for which the values for the MIC in assay [1] and in assay [2] were 1.3 µM (≈ 0.517 µg/mL) and 9.1 µM (≈ 3.62 µg/mL), respectively.
The corresponding values for `O=C(Nc1cccc(-c2ccc(F)cc2)c1)O[C@@H]1COc2nc([N+](=O)[O-])cn2C1` are 0.027 µM (≈ 0.0108 µg/mL) and 1.5 µM (≈ 0.598 µg/mL).
On the same counts, the results for `O=[N+]([O-])c1cn2c(n1)OC[C@@H](NCc1ccc(OC(F)(F)F)cc1)C2` are 0.22 µM (≈ 0.0788 µg/mL) and 5.3 µM (≈ 1.9 µg/mL).
The corresponding values for `O=C(Nc1ccc(-c2ccc(C(F)(F)F)nc2)cc1)O[C@@H]1COc2nc([N+](=O)[O-])cn2C1` are 0.25 µM (≈ 0.112 µg/mL) and 4.1 µM (≈ 1.84 µg/mL).
For `O=C(CN[C@@H]1COc2nc([N+](=O)[O-])cn2C1)Nc1ccc(OC(F)(F)F)cc1`, the MIC is 0.7 µM (≈ 0.281 µg/mL) in assay [1] and 46 µM (≈ 18.5 µg/mL) in assay [2].
On the same counts, the results for `O=C(Cc1ccc(-c2ccc(F)nc2)cc1)N[C@@H]1COc2nc([N+](=O)[O-])cn2C1` are 0.68 µM (≈ 0.27 µg/mL) and more than 32 µM.
On the same counts, the results for `CN([C@@H]1COc2nc([N+](=O)[O-])cn2C1)S(=O)(=O)c1ccccc1OC(F)(F)F` are 20 µM (≈ 8.45 µg/mL) and 45 µM (≈ 19 µg/mL).
On the same counts, the results for `O=C(NCc1ccc(-c2ccc(C(F)(F)F)cc2)cc1)N[C@@H]1COc2nc([N+](=O)[O-])cn2C1` are 0.32 µM (≈ 0.148 µg/mL) and more than 32 µM.
For `O=C(NCc1ccc(OC(F)(F)F)cc1)O[C@@H]1COc2nc([N+](=O)[O-])cn2C1`, the MIC in assay [1] was determined as 0.25 µM (≈ 0.101 µg/mL); in assay [2], 17 µM (≈ 6.84 µg/mL).
As to `O=C(NCc1ccc(-c2ccc(C(F)(F)F)nc2)cc1)O[C@@H]1COc2nc([N+](=O)[O-])cn2C1`, the results for the MIC in assay [1] and in assay [2] were 0.69 µM (≈ 0.32 µg/mL) and 11 µM (≈ 5.1 µg/mL), respectively.
On the same counts, the results for `O=C(COc1ccc(-c2ccc(C(F)(F)F)cc2)cc1)N[C@@H]1COc2nc([N+](=O)[O-])cn2C1` are 0.25 µM (≈ 0.116 µg/mL) and more than 32 µM.
On the same counts, the results for `O=[N+]([O-])c1cn2c(n1)OC[C@@H](OCc1ccc(OC(F)(F)F)cc1)C2` [PRETOMANID] are 0.5 µM (≈ 0.18 µg/mL) and 2.6 µM (≈ 0.934 µg/mL).
In the case of `O=C(N[C@@H]1COc2nc([N+](=O)[O-])cn2C1)c1ccccc1OC(F)(F)F`, the results for the MIC in assay [1] and in assay [2] were 27 µM (≈ 10.1 µg/mL) and more than 64 µM, respectively.
On the same counts, the results for `O=C(Cc1ccc(-c2ccc(OC(F)(F)F)cc2)cc1)N[C@@H]1COc2nc([N+](=O)[O-])cn2C1` are 0.22 µM (≈ 0.102 µg/mL) and 5 µM (≈ 2.31 µg/mL).
Take `O=[N+]([O-])c1cn2c(n1)OC[C@@H](NS(=O)(=O)c1ccccc1OC(F)(F)F)C2`: the MIC in assay [1] and in assay [2] was more than 64 µM each time.
`CN(C(=O)O[C@@H]1COc2nc([N+](=O)[O-])cn2C1)c1ccc(OC(F)(F)F)cc1`: the MIC in assay [1] came out at 0.21 µM (≈ 0.0845 µg/mL); in assay [2], 5.4 µM (≈ 2.17 µg/mL).
The corresponding values for `O=C(N[C@@H]1COc2nc([N+](=O)[O-])cn2C1)OCc1ccc(-c2ccc(F)cc2)cc1` are 0.085 µM (≈ 0.0351 µg/mL) and 4.2 µM (≈ 1.73 µg/mL).
The corresponding values for `CN([C@@H]1COc2nc([N+](=O)[O-])cn2C1)S(=O)(=O)c1ccc(OC(F)(F)F)cc1` are 0.53 µM (≈ 0.224 µg/mL) and 22 µM (≈ 9.29 µg/mL).
Take `O=C(Nc1ccc(-c2ccc(OC(F)(F)F)cc2)cc1)N[C@@H]1COc2nc([N+](=O)[O-])cn2C1`: the MIC amounted to 0.06 µM (≈ 0.0278 µg/mL) in assay [1] and 18 µM (≈ 8.34 µg/mL) in assay [2].
`O=C(N[C@@H]1COc2nc([N+](=O)[O-])cn2C1)OCc1ccc(-c2ccc(C(F)(F)F)nc2)cc1`: the figures for the MIC in assay [1] and in assay [2] were 0.23 µM (≈ 0.107 µg/mL) and 4.7 µM (≈ 2.18 µg/mL), respectively.
Compound `O=C(N[C@@H]1COc2nc([N+](=O)[O-])cn2C1)c1ccc(OC(F)(F)F)cc1` had a minimal inhibitory concentration (MIC) in assay [1] of 1.8 µM (≈ 0.67 µg/mL).
On the same count and under the same terms, the figure for `O=[N+]([O-])c1cn2c(n1)OC[C@@H](OCc1ccc(-c3ccc(OC(F)(F)F)cc3)cc1)C2` is 0.35 µM (≈ 0.152 µg/mL).
